Data on 12 compounds can be found in ChEMBL document CHEMBL1269007, “Synthesis and biological evaluation of Apogossypolone derivatives as pan-active inhibitors of antiapoptotic B-cell lymphoma/leukemia-2 (Bcl-2) family proteins” (J Med Chem, 2010).

Active and inactive are the calls of the source. The rule behind the calls is not given here.

The target of series [1] is T1, Bcl-2-like protein 1 (Homo sapiens, UniProt Q07817). The experiment in a line: Binding affinity Bcl-xL at 200 uM by one-dimensional 1H nuclear magnetic resonance spectroscopy.
In another series the test system is PC-3. The experiment in a line: Cytotoxicity against human PC3 cells expressing high level of Bcl-xL after 72 hrs by ATP-LITE assay. It is filed as functional, cell-based. Conditions: PC-3, 72 h. Put shortly: (§1)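 Cells seeded in […] or RPMI1640 with 5 mM L-glutamine, 5% FBS, penicillin/streptomycin; H460 and H1299 at 2000, PC3 at 3000 cells/well. Compounds in 0.1% DMSO final added 24 h after seeding into fresh 5% serum medium; viability by ATP-LITE luminescence after 72 h, normalised to DMSO-treated cells.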

Another series has as its system NCI-H460. In words: Cytotoxicity against human H460 cells expressing high level of Bcl-2 after 72 hrs by ATP-LITE assay. Conditions: NCI-H460, 72 h. Format: functional, cell-based. A digest of the protocol:
as §1

Series [2] in a line: Cytotoxicity against human H1299 cells expressing high level of Mcl-1 after 72 hrs by ATP-LITE assay. Format: functional, cell-based. The conditions noted are these: NCI-H1299, 72 h. A digest of the protocol:
as §1

Series [3] has as its system Mus musculus. The experiment in a line: Reduction of spleen weight in ip dosed human Bcl2 expressing B6 transgenic BALB/c mouse administered as single dose after 24 hrs. Format: functional, organism-based.
The nature of series [4]: Cytotoxicity against human BP3 cells expressing high level of Bfl-1 and Mcl-1 after 24 hrs by annexin V-FITC and propidium iodide staining. The conditions noted are these: BP3, 24 h.
Series [5] can be described thus: Cytotoxicity against human RS4:11 cells expressing high level of Bcl-2 and Bcl-xL after 24 hrs by annexin V-FITC and propidium iodide staining. Conditions: RS4-11, 24 h.
In series [6] the target is T1, Bcl-2-like protein 1. The experiment in a line: Displacement of F-BakBH3 from Bcl-xL after 30 mins by fluorescence polarization assay. A digest of the protocol:
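GST-Bcl-XL ΔTM (100 nM) preincubated with varying compound concentrations in PBS pH 7.4 for 10 min at room temperature. FITC-labelled Bak BH3 peptide (2.5 μL of 100 nM stock) then added. Polarization read at 480/535 nm after 30 min at room temperature. Wild-type and mutant Bak BH3 peptides served as plate controls. IC50 from sigmoidal dose-response fit; mean of three independent experiments ± SE.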

A short description of series [7]: Metabolic stability of the compound in rat plasma after 40 mins. It is filed as ADME, cell-free. The conditions noted are these: read-out: Stability.
The nature of series [8]: Metabolic stability of the compound in rat microsomes after 40 mins. It is filed as ADME, Microsome. Conditions: read-out: Stability.
In series [9] the test system is Mus musculus. In words: Toxicity in human Bcl2 expressing B6 transgenic BALB/c mouse up to 120 umol/kg, ip administered as single dose after 24 hrs. Format: organism-based. The conditions noted are these: in vivo. Put shortly:
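B6 Bcl-2 transgenic Balb/c mice, age- and sex-matched, given one intraperitoneal dose (60 or 120 μmol/kg, also 30 μmol/kg) in ethanol:Cremophor EL:saline 10:10:80, 500 μL; survival and signs of toxicity observed over 24 h before sacrifice.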

The target of series [10] is Apoptosis regulator Bcl-2 (Homo sapiens, UniProt P10415). In words: Displacement of FITC-Bim BH3 peptide from Bcl-2 after 10 mins by fluorescence polarization assay.
The target in series [11] is Induced myeloid leukemia cell differentiation protein Mcl-1 (Homo sapiens, UniProt Q07820). The experiment in a line: Displacement of FITC-Bim BH3 peptide from Mcl-1 after 10 mins by fluorescence polarization assay.
A short description of series [12]: Cytotoxicity against human RS4:11 cells expressing high level of Bcl-2 and Bcl-xL after 72 hrs by annexin V-FITC and propidium iodide staining. Format: functional, cell-based. The conditions noted are these: RS4-11, 72 h.
In a further series the target is T2, Bcl-2-related protein A1 (Homo sapiens, UniProt Q16548).
T2 sequence (Q16548 whole entry): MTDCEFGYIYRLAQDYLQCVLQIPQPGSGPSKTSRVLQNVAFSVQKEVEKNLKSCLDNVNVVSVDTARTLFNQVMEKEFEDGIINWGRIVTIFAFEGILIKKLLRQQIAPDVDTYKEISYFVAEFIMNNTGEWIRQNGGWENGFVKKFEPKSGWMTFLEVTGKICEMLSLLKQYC
In words: Displacement of F-BakBH3 from Bfl-1 after 30 mins by fluorescence polarization assay.

Series [13] deals with Mus musculus. The experiment in a line: Reduction of spleen weight in human Bcl2 expressing B6 transgenic BALB/c mouse at 60 umol/kg, ip administered as single dose after 24 hrs. It is filed as functional. Details: scale not given: the % may be the effect or the level left.

T1 sequence (Q07817 whole entry): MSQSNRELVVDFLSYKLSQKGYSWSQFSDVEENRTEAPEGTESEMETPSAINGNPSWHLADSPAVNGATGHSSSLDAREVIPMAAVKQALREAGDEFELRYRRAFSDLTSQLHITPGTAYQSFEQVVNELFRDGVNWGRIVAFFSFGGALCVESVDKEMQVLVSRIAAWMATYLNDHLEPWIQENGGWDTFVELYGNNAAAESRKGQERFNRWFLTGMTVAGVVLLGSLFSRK
Chain of Apoptosis regulator Bcl-2 (P10415 whole entry): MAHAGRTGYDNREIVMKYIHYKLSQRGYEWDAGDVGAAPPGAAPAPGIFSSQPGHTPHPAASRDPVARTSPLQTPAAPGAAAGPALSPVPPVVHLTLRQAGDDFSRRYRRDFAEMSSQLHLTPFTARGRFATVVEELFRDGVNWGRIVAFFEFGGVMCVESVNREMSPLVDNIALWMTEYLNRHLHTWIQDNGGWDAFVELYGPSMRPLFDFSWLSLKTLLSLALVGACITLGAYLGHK
Chain of Induced myeloid leukemia cell differentiation protein Mcl-1 (Q07820 whole entry): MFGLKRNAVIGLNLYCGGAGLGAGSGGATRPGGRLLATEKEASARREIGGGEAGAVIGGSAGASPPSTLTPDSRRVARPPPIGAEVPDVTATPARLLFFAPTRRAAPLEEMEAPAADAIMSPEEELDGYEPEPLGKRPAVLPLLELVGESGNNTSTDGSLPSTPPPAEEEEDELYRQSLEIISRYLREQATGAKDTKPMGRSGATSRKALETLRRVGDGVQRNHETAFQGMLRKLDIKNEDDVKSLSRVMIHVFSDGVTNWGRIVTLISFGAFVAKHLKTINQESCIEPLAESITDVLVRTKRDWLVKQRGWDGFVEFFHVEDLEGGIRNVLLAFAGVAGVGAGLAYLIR

For `CC1=C(C2=C(C)C(=O)c3c(cc(O)c(O)c3CCc3ccc(OC(F)(F)F)cc3)C2=O)C(=O)c2cc(O)c(O)c(CCc3ccc(OC(F)(F)F)cc3)c2C1=O`, at Bcl-2-like protein 1 [1], the result was Active. In addition, the EC50 with PC-3 was found to be 8990 nM; with NCI-H460 it was 1440 nM; in series [2], 2380 nM; in [4], 16100 nM; in series [5], 7320 nM. Also, in the series with Mus musculus [3], the Activity entry was “Dose-dependent effect”.
In the case of `CC1=C(C2=C(C)C(=O)c3c(cc(O)c(O)c3Cc3ccc(-c4ccccc4)cc3)C2=O)C(=O)c2cc(O)c(O)c(Cc3ccc(-c4ccccc4)cc3)c2C1=O`, the result at Bcl-2-like protein 1 [1] was Active. The concentration for a half-maximal effect (EC50) in the series on PC-3 was found to be 2970 nM; with NCI-H460, 980 nM; in [2], 10300 nM; in [4] it was 810 nM; in series [5], 1740 nM. Also, the Activity entry in the series on Mus musculus [3] was “Dose-dependent effect”.
For `CC1=C(C2=C(C)C(=O)c3c(cc(O)c(O)c3CCC3CCCCC3)C2=O)C(=O)c2cc(O)c(O)c(CCC3CCCCC3)c2C1=O`, the result at Bcl-2-like protein 1 [1] was Active. Moreover, the EC50 worked out at 2400 nM in the series on PC-3; 2200 nM with NCI-H460; 1320 nM in series [2]; 15600 nM in [4]; 15700 nM in series [5]. For the same compound, the half-inhibitory concentration (IC50) at Bcl-2-like protein 1 [6] was determined as 12700 nM; in series [10] it was 6730 nM; in series [11] it was 5900 nM. Also, the results for the inhibition constant Ki (on Bcl-2-like protein 1 [6]; in [10]; in series [11]) were 8400 nM, 4470 nM and 3930 nM, respectively. In addition, the remaining at 40 min in series [7] amounted to 74%; in [8] it was 98%. The Activity entry in the series with Mus musculus [3] was “Dose-dependent effect”; in the series with Mus musculus [9], “Non-toxic”.
Take `CC1=C(C2=C(C)C(=O)c3c(cc(O)c(O)c3CCCc3ccccc3)C2=O)C(=O)c2cc(O)c(O)c(CCCc3ccccc3)c2C1=O`: the result at Bcl-2-like protein 1 [1] was Active. Besides, the EC50 with PC-3 amounted to 1300 nM; with NCI-H460 it was 920 nM; in [2], 1530 nM; in series [12] it was 3830 nM. Also, the IC50 at Bcl-2-like protein 1 [6] stood at 1440 nM; at Bcl-2-related protein A1 it was 5270 nM; in series [10] it was 2170 nM; in series [11], 670 nM. In addition, the Ki was 960 nM on Bcl-2-like protein 1 [6], 3530 nM at Bcl-2-related protein A1, 1450 nM in series [10] and 450 nM in series [11]. For the same compound, the remaining at 40 min in [7] is 87%; in series [8] it was 88%. For the same compound, the Activity result with Mus musculus [3] is “Dose-dependent effect”.
With `CC1=C(C2=C(C)C(=O)c3c(cc(O)c(O)c3CC(C)C)C2=O)C(=O)c2cc(O)c(O)c(CC(C)C)c2C1=O`, the outcome on Bcl-2-like protein 1 [1] was Active. Further, the Ki on Bcl-2-like protein 1 [6] came out at 370 nM; on Bcl-2-related protein A1 it was 930 nM; in series [10], 170 nM; in [11], 310 nM. Also, the remaining at 40 min came out at 98% in series [7] and 69% in [8]. For the same compound, the Activity result in the series on Mus musculus [3] was “Dose-dependent effect”; in the series with Mus musculus [13] it was more than 30%; in the series with Mus musculus [9] it was “Non-toxic”.
As to `CCc1ccc(CCNC(=O)c2c(O)c(O)cc3c2C(=O)C(C)=C(C2=C(C)C(=O)c4c(cc(O)c(O)c4C(=O)NCCc4ccc(CC)cc4)C2=O)C3=O)cc1`, the outcome at Bcl-2-like protein 1 [1] was Active. In addition, the half-maximal inhibitory concentration (IC50) amounted to 240 nM on Bcl-2-like protein 1 [6], 1250 nM on Bcl-2-related protein A1, 210 nM in [10] and 320 nM in [11]. Moreover, the Ki was 160 nM on Bcl-2-like protein 1 [6], 870 nM on Bcl-2-related protein A1, 140 nM in series [10] and 210 nM in [11]. Also, the Activity result in the series with Mus musculus [3] was “Dose-dependent effect”. In series [5], this compound registered an EC50 of more than 30000 nM.
Regarding `CC1=C(C2=C(C)C(=O)c3c(cc(O)c(O)c3C(=O)NCc3cccc(C)c3)C2=O)C(=O)c2cc(O)c(O)c(C(=O)NCc3cccc(C)c3)c2C1=O`, at Bcl-2-like protein 1 [1], the outcome was Active. Besides, the EC50 is 5440 nM in the series with PC-3; 6160 nM in the series with NCI-H460; more than 30000 nM in series [2]; 21600 nM in series [4]; more than 30000 nM in series [5]. The Activity result in the series on Mus musculus [3] was “Dose-dependent effect”.
As for `CC1=C(C2=C(C)C(=O)c3c(cc(O)c(O)c3CCc3ccccc3)C2=O)C(=O)c2cc(O)c(O)c(CCc3ccccc3)c2C1=O`, the outcome at Bcl-2-like protein 1 [1] was Active. Besides, the concentration for a half-maximal effect (EC50) in the series with PC-3 worked out at 1400 nM; with NCI-H460 it was 1040 nM; in [2], 850 nM; in series [12], 4750 nM; in series [4], 8720 nM. The 50% inhibitory concentration (IC50) was found to be 1790 nM on Bcl-2-like protein 1 [6], 9720 nM at Bcl-2-related protein A1, 2570 nM in [10] and 1290 nM in series [11]. Further, the Ki on Bcl-2-like protein 1 [6] came out at 1200 nM; on Bcl-2-related protein A1 it was 6470 nM; in series [10], 1730 nM; in series [11] it was 870 nM. The remaining at 40 min in series [7] came out at 81%; in series [8], 89%. In addition, the Activity entry in the series on Mus musculus [3] is “Dose-dependent effect”.
As to `CC1=C(C2=C(C)C(=O)c3c(cc(O)c(O)c3C(=O)Cc3ccccc3)C2=O)C(=O)c2cc(O)c(O)c(C(=O)Cc3ccccc3)c2C1=O`, on Bcl-2-like protein 1 [1], the outcome was Active. Further, the half-maximal effective concentration (EC50) with PC-3 was 5440 nM; with NCI-H460, 7380 nM; in [2], more than 30000 nM; in series [12], more than 30000 nM; in series [4], 9580 nM. Moreover, the IC50 on Bcl-2-like protein 1 [6] came to 340 nM; at Bcl-2-related protein A1 it was 690 nM; in series [10] it was 220 nM; in series [11], 350 nM. The inhibitory constant (Ki) came to 240 nM on Bcl-2-like protein 1 [6], 460 nM at Bcl-2-related protein A1, 150 nM in series [10] and 230 nM in series [11]. Further, in the series on Mus musculus [3], the Activity entry is “Dose-dependent effect”.
Regarding `CC1=C(C2=C(C)C(=O)c3c(cc(O)c(O)c3CCCc3ccc(F)cc3)C2=O)C(=O)c2cc(O)c(O)c(CCCc3ccc(F)cc3)c2C1=O`, the result at Bcl-2-like protein 1 [1] was Active. For the same compound, the EC50 in the series with PC-3 stood at 2620 nM; in the series with NCI-H460 it was 1480 nM; in series [2] it was 1910 nM; in series [4], 14600 nM; in series [5] it was 11200 nM. The Activity entry with Mus musculus [3] is “Dose-dependent effect”.
As to `CC1=C(C2=C(C)C(=O)c3c(cc(O)c(O)c3CCC(C)(C)c3ccccc3)C2=O)C(=O)c2cc(O)c(O)c(CCC(C)(C)c3ccccc3)c2C1=O`, the result at Bcl-2-like protein 1 [1] was Active. The EC50 in the series on PC-3 amounted to 2000 nM; with NCI-H460, 1620 nM; in series [2] it was 2160 nM; in series [4] it was 30000 nM; in series [5], 15000 nM. Moreover, the Activity result with Mus musculus [3] was “Dose-dependent effect”.
Turning to `CC1=C(C2=C(C)C(=O)c3c(cc(O)c(O)c3CC3CCCC3)C2=O)C(=O)c2cc(O)c(O)c(CC3CCCC3)c2C1=O`, the result on Bcl-2-like protein 1 [1] was Active. For the same compound, the EC50 in the series with PC-3 was determined as 5500 nM; with NCI-H460 it was 700 nM; in series [2], 2320 nM; in [4], 12800 nM; in series [5], 9830 nM. The IC50 on Bcl-2-like protein 1 [6] is 2990 nM; in series [10], 2270 nM; in series [11], 3080 nM. The inhibition constant (Ki) on Bcl-2-like protein 1 [6] was 2000 nM; in series [10], 1530 nM; in series [11], 2070 nM. Further, the Activity entry in the series with Mus musculus [3] was “Dose-dependent effect”.
